Results from different studies.
Protocols differ between the studies behind these lines.
Target: LIM domain kinase 1 (LIMK1, Homo sapiens, UniProt P53667)

| SMILES | assay | conditions | quantity | value |
| --- | --- | --- | --- | --- |
| C[C@H]1CC[C@H](n2c3cnccc3c3cnc(Nc4ccc5c(n4)CCN(C(=O)CO)C5)nc32)CC1 | binding, competition with immobilised ligand | 1 µM | remaining binding | 98% |
| C=CC(=O)N1CCC[C@@H](n2nc(-c3ccc(Oc4ccccc4)cc3)c3c(N)ncnc32)C1 | enzyme activity, inhibitor | 1 µM | inhibition | 76% |
| C#Cc1cc(-c2cc(Nc3nc(N[C@@H](C)c4ccc(F)cn4)ncc3Cl)n[nH]2)ccc1C=O | enzyme activity, inhibitor | 0.2 µM | inhibition | 24.2% |
| C1=C/COCc2cc(ccc2OCCN2CCCC2)Nc2nccc(n2)-c2cccc(c2)COC/1 | binding | 0.1 µM | remaining binding | 82% |
| CN1CCN(C(=O)c2ccc(NC(=O)Nc3ccc(N(C)c4ccnc(Nc5ccc(CS(C)(=O)=O)cc5)n4)cc3)cc2)CC1 | binding, competition with immobilised ligand | 1 µM | remaining binding | 61% |
| CO[C@@H]1[C@H](N(C)C(=O)c2ccccc2)C[C@H]2O[C@]1(C)n1c3ccccc3c3c4c(c5c6ccccc6n2c5c31)C(=O)NC4 | enzyme activity, inhibitor | 1 µM | inhibition | 12% |
| CC(C)S(=O)(=O)c1ccc2nccc(Nc3ccc4sc(C5CCCC5)nc4c3)c2c1 | enzyme activity, inhibitor | 1 µM | activity vs control | 82% |
| CCCCC(=O)Nc1ccc(-c2ccc3ncn(CCC)c(=O)c3c2)cn1 | binding, competition with immobilised ligand | 0.5 µM | remaining binding | 96% |
